How the values were obtained:
[1] = target: Human immunodeficiency virus type 1 reverse transcriptase (Human immunodeficiency virus 1, UniProt Q72547, Y181I); experiment: Inhibition of HIV1 reverse transcriptase p66 Y181I mutant associated RNA dependent DNA polymerase activity expressed in Escherichia coli assessed as reduction in [3H]dTTP incorporation using poly(rA)/oligo(dT) as template/primer by scintillation counting analysis
[2] = test system: Human immunodeficiency virus 1; experiment: Antiviral activity against HIV1 harboring reverse transcriptase Y188L mutant infected in human […] cells assessed as protection against virus-induced cytopathic effect measured on day 5 post infection by MTT assay; assay type: functional, cell-based; settings: Human immunodeficiency virus 1, 120 h
[3] = test system: Human immunodeficiency virus 1; experiment: Antiviral activity against HIV1 harboring reverse transcriptase K103N /[…] double mutant infected in human […] cells assessed as protection against virus-induced cytopathic effect measured on day 5 post infection by MTT assay; assay type: functional, cell-based; settings: Human immunodeficiency virus 1, 120 h
[4] = target: Human immunodeficiency virus type 1 reverse transcriptase (Human immunodeficiency virus 1, UniProt Q72547, K103N); experiment: Inhibition of HIV1 reverse transcriptase p66 K103N mutant associated RNA dependent DNA polymerase activity expressed in Escherichia coli assessed as reduction in [3H]dTTP incorporation using poly(rA)/oligo(dT) as template/primer by scintillation counting analysis
[5] = test system: Human immunodeficiency virus 1; experiment: Antiviral activity against HIV1 NL4-3 infected in human […] cells assessed as protection against virus-induced cytopathic effect measured on day 5 post infection by MTT assay; assay type: functional, cell-based; settings: Human immunodeficiency virus 1, NL4-3, 120 h
Outline: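 Values are means of two to three independent experiments, each run in triplicate. The lowest detectable concentration is reported where activity fell below the assay limit.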

[6] = target: Human immunodeficiency virus type 1 reverse transcriptase (Human immunodeficiency virus 1, UniProt Q72547); experiment: Inhibition of HIV1 NL4-3 reverse transcriptase His-tagged p66/p51 associated RNA dependent DNA polymerase activity expressed in Escherichia coli assessed as reduction in [3H]dTTP incorporation using poly(rA)/oligo(dT) as template/primer by scintillation counting analysis
[7] = test system: Human immunodeficiency virus 1; experiment: Antiviral activity against HIV1 harboring reverse transcriptase Y181C mutant infected in human […] cells assessed as protection against virus-induced cytopathic effect measured on day 5 post infection by MTT assay; assay type: functional, cell-based; settings: Human immunodeficiency virus 1, 120 h
[8] = Inhibition of HIV1 reverse transcriptase p66 K103N/[…] double mutant associated RNA dependent DNA polymerase activity expressed in Escherichia coli assessed as reduction in [3H]dTTP incorporation using poly(rA)/oligo(dT) as template/primer by scintillation counting analysis; set-up: species or system Human immunodeficiency virus 1
[9] = test system: Human immunodeficiency virus 1; experiment: Antiviral activity against HIV1 harboring reverse transcriptase K103N mutant infected in human […] cells assessed as protection against virus-induced cytopathic effect measured on day 5 post infection by MTT assay; assay type: functional, cell-based; settings: Human immunodeficiency virus 1, 120 h
[10] = Cytotoxicity against human MT4 cells assessed as cell viability by MTT assay; assay type: cell-based
Outline: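 Uninfected MT-4 cells scored for viability by MTT. […] Values are means of two to three independent experiments, each run in triplicate.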

[11] = test system: Human immunodeficiency virus 1; experiment: Ratio of EC50 for HIV-1 harboring reverse transcriptase K103N/[…] double mutant infected in human MT4 cells to EC50 for HIV1 NL4-3 infected in human MT4 cells; assay type: functional
Outline: (§1)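 Fold change calculated as EC50 against the stated resistant mutant HIV-1 strain divided by EC50 against wild-type NL4-3. Both EC50s come from MTT read-out of virus-induced death in MT-4 cells, mean of two to three independent experiments each in triplicate.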

[12] = test system: Human immunodeficiency virus 1; experiment: Ratio of EC50 for HIV-1 harboring reverse transcriptase Y188L mutant infected in human MT4 cells to EC50 for HIV1 NL4-3 infected in human MT4 cells; assay type: functional; outline: as §1
[13] = test system: Human immunodeficiency virus 1; experiment: Ratio of EC50 for HIV-1 harboring reverse transcriptase K103N mutant infected in human MT4 cells to EC50 for HIV1 NL4-3 infected in human MT4 cells; assay type: functional; outline: as §1
[14] = Selectivity index, ratio of CC50 for human MT4 cells to EC50 for HIV1 NL4-3 infected in human MT4 cells; assay type: toxicity, cell-based; settings: read-out: Ratio CC50/EC50
Outline: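 SI computed as CC50/EC50, using the MTT-based CC50 in uninfected MT-4 cells and the MTT-based EC50 against HIV-1 NL4-3-induced cell death in MT-4 cells. Experiments were run in triplicate, two to three times.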

[15] = test system: Human immunodeficiency virus 1; experiment: Ratio of EC50 for HIV-1 harboring reverse transcriptase Y181C mutant infected in human MT4 cells to EC50 for HIV1 NL4-3 infected in human MT4 cells; assay type: functional; outline: as §1

Compound	IC50 [1] [nM]	EC50 [2] [nM]	EC50 [3] [nM]	IC50 [4] [nM]	EC50 [5] [nM]	IC50 [6] [nM]	EC50 [7] [nM]	IC50 [8] [nM]	EC50 [9] [nM]	CC50 [10] [nM]	Ratio EC50 [11]	Ratio EC50 [12]	Ratio EC50 [13]	selectivity ratio [14]	Ratio EC50 [15]
Cc1cc(C)cc(S(=O)(=O)c2c(C(=O)N[C@@H](C)C(=O)N[C@H](C)c3ccncc3)[nH]c3ccc(Cl)cc23)c1	1700	742	1260	300	0.6	610	0.6	490	0.6	–	–	–	–	–	–
Cc1cc(C)cc(S(=O)(=O)c2c(C(=O)N[C@@H](C)C(=O)N[C@@H](C)c3ccncc3)[nH]c3ccc(Cl)cc23)c1	440	612	1280	2590	0.6	430	0.6	860	1.3	–	–	–	–	–	–
Cc1cc(C)cc(S(=O)(=O)c2c(C(=O)N[C@H](C)C(=O)NCc3ccncn3)[nH]c3ccc(Cl)cc23)c1	3350	5740	> 24500	19900	0.6	1800	171	–	76	–	–	–	–	–	–
Cc1cc(C)cc(S(=O)(=O)c2c(C(=O)NCC(=O)NCc3ccco3)[nH]c3ccc(Cl)cc23)c1	461	1120	18500	538	0.6	145	< 0.6	586	60	> 50000	>26477	>1600	>86	> 83400	–
Cc1cc(C)cc(S(=O)(=O)c2c(C(=O)N[C@H](C)C(=O)N[C@H](C)c3ccncc3)[nH]c3ccc(Cl)cc23)c1	5790	> 27000	> 27000	23700	3.8	410	1170	13800	1210	–	–	–	–	–	–
Cc1cc(C)cc(S(=O)(=O)c2c(C(=O)N[C@H](C)C(=O)N[C@@H](C)c3ccncc3)[nH]c3ccc(Cl)cc23)c1	9510	> 28500	19300	3550	1.9	1190	668	8420	204	–	–	–	–	–	–
Cc1cc(C)cc(S(=O)(=O)c2c(C(=O)NCc3ccc4nc(N)[nH]c4c3)[nH]c3ccc(Cl)cc23)c1	284	–	> 5890	183	0.6	278	79	470	18	5890	>9810	–	30	> 9810	132
Cc1cc(C)cc(S(=O)(=O)c2c(C(=O)N[C@H](C)C(=O)NCc3ccco3)[nH]c3ccc(Cl)cc23)c1	276	> 30200	> 30200	70	0.6	145	933	233	311	–	–	–	–	–	–
Cc1cc(C)cc(S(=O)(=O)c2c(C(=O)NCC(=O)NCc3ccncn3)[nH]c3ccc(Cl)cc23)c1	529	449	2300	548	0.6	202	0.6	835	19.6	> 48800	>3842	>743	33	> 81400	1
Cc1cc(C)cc(S(=O)(=O)c2c(C(=O)Nc3ccnc(C#N)c3)[nH]c3ccc(Cl)cc23)c1	306	–	> 6840	72	0.7	23	65	514	0.7	6840	>9771	–	1	> 9770	92
Cc1cc(C#N)cc(C)c1Oc1nc(Nc2ccc(C#N)cc2)nc(N)c1Br [ETRAVIRINE]	–	–	4.6	–	16.1	–	18	97	0.7	> 23000	–	–	–	–	–
Cc1cc(C)cc(S(=O)(=O)c2c(C(=O)NCC(=O)NC(C)c3ccccc3F)[nH]c3ccc(Cl)cc23)c1 (racemic)	–	3670	> 23000	–	0.6	–	13	–	387	> 23000	>38345	6118	552	> 38300	19
Cc1cc(C)cc(S(=O)(=O)c2c(C(=O)NC(C)c3ccccc3F)[nH]c3ccc(Cl)cc23)c1 (racemic)	–	969	3960	–	0.7	–	103	–	0.7	> 51500	>5656	>1384	1	> 73600	>147
Cc1cc(C)cc(S(=O)(=O)c2c(C(=O)NCc3cccc(N)c3)[nH]c3ccc(Cl)cc23)c1	64	24	86	66	0.7	41	0.7	35	0.7	> 53400	123	34	1	> 76300	1
Cc1cc(C)cc(S(=O)(=O)c2c(C(=O)NC(C)C(=O)NCc3ccncn3)[nH]c3ccc(Cl)cc23)c1 (racemic)	–	760	798	–	0.6	–	0.6	–	0.6	28100	>1330	>1267	1	> 46800	1
Cc1cc(C)cc(S(=O)(=O)c2c(C(=O)N[C@@H](C)C(=O)NCc3ccco3)[nH]c3ccc(Cl)cc23)c1	14200	700	1890	1120	0.6	113	3.5	9640	0.6	–	–	–	–	–	–
Cc1cc(C)cc(S(=O)(=O)c2c(C(=O)NCC(=O)NCCc3cccs3)[nH]c3ccc(Cl)cc23)c1	–	> 3580	> 3580	–	3.8	–	321	–	1340	35700	>941	>941	352	9480	84
Cc1cc(C)cc(S(=O)(=O)c2c(C(=O)N[C@@H](C)C(=O)NCc3ccncn3)[nH]c3ccc(Cl)cc23)c1	3140	380	779	2860	0.6	470	0.6	14300	0.6	–	–	–	–	–	–
Cc1cc(C)cc(S(=O)(=O)c2c(C(=O)NC(C)C(=O)NCCn3c(C)cnc3[N+](=O)[O-])[nH]c3ccc(Cl)cc23)c1 (racemic)	–	4770	5280	–	0.2	–	170	–	170	16000	26405	23850	850	94200	850

— ChEMBL document CHEMBL4038304, “Chiral Indolylarylsulfone Non-Nucleoside Reverse Transcriptase Inhibitors as New Potent and Broad Spectrum Anti-HIV-1 Agents” (J Med Chem, 2017)
